In ChEMBL document CHEMBL4402576, “Discovery and Development of Small-Molecule Inhibitors of Glycogen Synthase” (J Med Chem, 2020):

Legend:
Saccharomyces cerevisiae [1] = assay: Inhibition of recombinant His-tagged yeast GYS2P expressed in Escherichia coli BL21(DE3) cells assessed as enzyme activity at 20 uM using UDPG as substrate in presence of G-6-P by 14C-glucose incorporation assay relative to control; parameters: scale not given: the % may be the effect or the level left
[2] = target: T1, Glycogen [starch] synthase, muscle (Homo sapiens) (UniProt P13807); assay: Inhibition of C-terminal 6His-tagged wild type human GYS1 assessed as enzyme activity at 20 uM using UDPG as substrate in presence of 1 mM G-6-P by 14C-glucose incorporation assay relative to control; parameters: scale not given: the % may be the effect or the level left
T1 sequence (whole entry): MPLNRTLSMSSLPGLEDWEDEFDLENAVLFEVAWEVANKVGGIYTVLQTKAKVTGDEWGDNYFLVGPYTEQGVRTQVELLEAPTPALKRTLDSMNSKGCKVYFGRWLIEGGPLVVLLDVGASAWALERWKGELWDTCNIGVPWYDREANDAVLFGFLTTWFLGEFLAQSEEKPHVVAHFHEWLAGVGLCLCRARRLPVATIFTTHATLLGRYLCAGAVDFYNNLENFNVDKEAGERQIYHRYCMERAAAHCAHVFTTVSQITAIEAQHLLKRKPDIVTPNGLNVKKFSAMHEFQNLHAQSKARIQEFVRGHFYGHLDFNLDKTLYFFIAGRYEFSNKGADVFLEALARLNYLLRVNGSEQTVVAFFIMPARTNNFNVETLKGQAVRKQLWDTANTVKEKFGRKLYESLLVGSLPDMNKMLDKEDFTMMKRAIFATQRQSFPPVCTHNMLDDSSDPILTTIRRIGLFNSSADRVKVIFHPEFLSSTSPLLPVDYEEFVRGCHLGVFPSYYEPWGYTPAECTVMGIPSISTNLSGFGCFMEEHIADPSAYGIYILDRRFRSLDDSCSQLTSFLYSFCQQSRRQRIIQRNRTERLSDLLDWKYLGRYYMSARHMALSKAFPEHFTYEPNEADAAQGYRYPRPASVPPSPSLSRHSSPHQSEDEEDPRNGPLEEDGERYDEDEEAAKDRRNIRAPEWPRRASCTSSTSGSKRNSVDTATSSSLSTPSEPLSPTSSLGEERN

Homo sapiens [3] = species: Homo sapiens; assay: Inhibition of C-terminal 6His-tagged human GYS1 delta634S8,11N mutant assessed as enzyme activity at 20 uM using UDPG as substrate in presence of 0.4 mM G-6-P by 14C-glucose incorporation assay relative to control; parameters: scale not given: the % may be the effect or the level left
[4] = target: T2, Glycogen [starch] synthase, muscle (Homo sapiens, UniProt P13807); assay: Inhibition of C-terminal 6His-tagged wild type human GYS1 using UDPG as substrate in presence of 1 mM G-6-P by 14C-glucose incorporation assay
T2 sequence (P13807 whole entry): T1 sequence (whole entry)
Procedure, shortened: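 Full-length wild-type hGYS1 with C-terminal 6×His tag in place of the intein-chitin binding domain, Ni-NTA purified. Glucose transfer from UDP-[14C]glucose into glycogen with 0.2 mM UDPG and 1 mM G6P. Controls contained 2% (v/v) DMSO. IC50 was fitted by four-parameter logistic. Values are mean ± SEM of at least three independent experiments in duplicate.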

Homo sapiens [5] = species: Homo sapiens; assay: Inhibition of C-terminal 6His-tagged human GYS1 delta634S8,11N mutant assessed as enzyme activity at 300 uM using UDPG as substrate in presence of 0.4 mM G-6-P by 14C-glucose incorporation assay relative to control; parameters: scale not given: the % may be the effect or the level left
Saccharomyces cerevisiae [6] = assay: Inhibition of recombinant His-tagged yeast GYS2P expressed in Escherichia coli BL21(DE3) cells assessed as enzyme activity at 300 uM using UDPG as substrate in presence of G-6-P by 14C-glucose incorporation assay relative to control; parameters: scale not given: the % may be the effect or the level left
[7] = target: T1, Glycogen [starch] synthase, muscle (Homo sapiens); assay: Inhibition of C-terminal 6His-tagged wild type human GYS1 assessed as enzyme activity at 300 uM using UDPG as substrate in presence of 1 mM G-6-P by 14C-glucose incorporation assay relative to control; parameters: scale not given: the % may be the effect or the level left

SMILES | Activity [2] [%] | Activity (Homo sapiens [3]) [%] | IC50 [4] [µM] | Activity (Homo sapiens [5]) [%] | Activity [7] [%] | Activity (Saccharomyces cerevisiae [1]) [%] | Activity (Saccharomyces cerevisiae [6]) [%]
CN1CCCC1CCn1cnc(-c2ccccc2)c1-c1ccncc1 (stereo unspecified) | – | – | – | 93.3 | > 95 | – | > 95
Oc1ccc(-c2n[nH]c(C(F)(F)F)c2-c2ccc(Cl)cc2)c(O)c1 | > 95 | 87.9 | – | – | – | > 95 | –
Oc1ccc(-c2c(-c3cc(F)c(O)cc3O)n[nH]c2C(F)(F)F)cc1 | 78.4 | 74.2 | 72.4 | – | – | 65.2 | –
NC(=O)c1ccc(-n2c(CCC(=O)O)ccc2-c2ccccc2)cc1 | – | – | – | 40.6 | 78.7 | – | 49.3
Cc1ccc(-c2ccccc2)n1-c1ccc(O)cc1 | – | – | – | 84.3 | > 95 | – | 79.7
O=[N+]([O-])c1ccc(-c2c(-c3ccc(O)cc3O)n[nH]c2C(F)(F)F)cc1 | 89.2 | 92.7 | – | – | – | 82.3 | –
Oc1ccc(-c2n[nH]c(C(F)(F)F)c2-c2ccc(OC(F)(F)F)cc2)c(O)c1O | 81.4 | 40.3 | – | – | – | 91.6 | –
c1ccc(-c2ncn(CCc3c[nH]cn3)c2-c2ccncc2)cc1 | – | – | – | 94.4 | > 95 | – | 72.7
Oc1ccc(-c2n[nH]c(C(F)(F)F)c2-c2ccc(Cl)c(Cl)c2)c(O)c1O | 12.2 | 5.28 | 13.7 | – | – | 47.4 | –
Oc1ccc(-n2c(-c3ccccc3)ccc2-c2ccccc2)cc1 | – | – | – | > 95 | > 95 | – | 86
N#Cc1ccc(-c2c(-c3ccc(O)c(O)c3O)n[nH]c2C(F)(F)F)cc1 | 42 | 8.14 | 10.1 | – | – | 51.2 | –
O=C(O)CCc1ccc(-c2ccccc2)n1-c1ccc(F)cc1 | – | – | – | 72.1 | 87.5 | – | 84.7
COc1ccc(-c2ccc(CCC(=O)O)n2-c2ccc(O)cc2)cc1 | – | – | – | 50.6 | 84 | – | 34.5
Oc1ccc(-c2c(-c3ccccc3)ncn2CCCn2ccnc2)cc1 | – | – | – | > 95 | > 95 | – | 94.8
Oc1ccc(-c2c(-c3ccccc3)ncn2CCc2c[nH]cn2)cc1 | – | – | – | 56.6 | 93.4 | – | 66.6

Continued, in another order:

Activity [2] [%] | Activity (Homo sapiens [3]) [%] | IC50 [4] [µM] | Activity (Homo sapiens [5]) [%] | Activity [7] [%] | SMILES | Activity (Saccharomyces cerevisiae [1]) [%] | Activity (Saccharomyces cerevisiae [6]) [%]
80.1 | > 95 | – | – | – | COC(=O)c1ccc(-c2c(-c3ccc(O)c(O)c3O)n[nH]c2C)cc1 | 90.6 | –
52.5 | – | 19.5 | – | – | Oc1ccc(-c2n[nH]cc2-c2ccc(Cl)c(Cl)c2)c(O)c1O | – | –
22.6 | 23 | 9.82 | – | – | Oc1ccc(-c2c[nH]nc2-c2ccc(O)c(O)c2O)cc1 | 6.21 | –
84.7 | 81.7 | – | – | – | Cc1[nH]nc(-c2ccc(O)c(O)c2O)c1-c1ccc(Cl)c(Cl)c1 | > 95 | –
47.2 | 5.68 | 16.4 | – | – | Oc1ccc(-c2n[nH]c(C(F)(F)F)c2-c2ccccc2)c(O)c1O | 51.8 | –
91.8 | > 95 | 52.9 | 6.47 | 4.34 | Cc1[nH]nc(-c2ccc(O)c(O)c2O)c1-c1ccc(Cl)cc1 | > 95 | 3.52
84.7 | 25.2 | – | – | – | Oc1ccc(-c2n[nH]cc2-c2ccccc2)c(O)c1O | > 95 | –
66.8 | 85 | 34 | – | – | O=[N+]([O-])c1ccc(-c2c[nH]nc2-c2ccc(O)c(O)c2O)cc1 | 78.4 | –
94 | 89 | – | – | – | Cc1[nH]nc(-c2ccc(O)c(O)c2O)c1-c1ccc(F)cc1 | > 95 | –
